Source: ChEMBL document CHEMBL1806392, “Phytochemical studies on Stemona aphylla: isolation of a new stemofoline alkaloid and six new stemofurans” (2011)
Values after ≈ are worked out from the molar mass of the structure shown.

How the values were obtained:
[1] = target: Acetylcholinesterase (Homo sapiens) (UniProt P22303)
Staphylococcus aureus [2] = assay: Antibacterial activity against Staphylococcus aureus by broth dilution method; assay type: functional
Procedure, shortened: (§1)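 Broth dilution MIC determination against the bacterium, reported in µg/mL. Gentamicin served as the positive control.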

Klebsiella pneumoniae = assay: Antibacterial activity against Klebsiella pneumoniae by broth dilution method; assay type: functional
Procedure, shortened: as §1

Candida albicans = assay: Antifungal activity against Candida albicans by broth dilution method; assay type: functional
Procedure, shortened: (§2)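 Antifungal MIC determined by broth dilution, reported in µg/mL. Amphotericin B served as the positive control.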

Staphylococcus aureus [3] = assay: Antibacterial activity against methicillin-resistant Staphylococcus aureus by broth dilution method; assay type: functional
Procedure, shortened: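 Broth dilution giving an MIC in µg/mL, with gentamicin as the antibacterial positive control. The same series covered E. coli, K. pneumoniae, S. aureus, S. pyogenes and two fungi.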

Streptococcus pyogenes = assay: Antibacterial activity against Streptococcus pyogenes by broth dilution method; assay type: functional
Procedure, shortened: as §1

Escherichia coli = assay: Antibacterial activity against Escherichia coli by broth dilution method; assay type: functional
Procedure, shortened: as §1

Cryptococcus neoformans = assay: Antifungal activity against Cryptococcus neoformans by broth dilution method; assay type: functional
Procedure, shortened: as §2

Chain of Acetylcholinesterase (Homo sapiens) (P22303 whole entry): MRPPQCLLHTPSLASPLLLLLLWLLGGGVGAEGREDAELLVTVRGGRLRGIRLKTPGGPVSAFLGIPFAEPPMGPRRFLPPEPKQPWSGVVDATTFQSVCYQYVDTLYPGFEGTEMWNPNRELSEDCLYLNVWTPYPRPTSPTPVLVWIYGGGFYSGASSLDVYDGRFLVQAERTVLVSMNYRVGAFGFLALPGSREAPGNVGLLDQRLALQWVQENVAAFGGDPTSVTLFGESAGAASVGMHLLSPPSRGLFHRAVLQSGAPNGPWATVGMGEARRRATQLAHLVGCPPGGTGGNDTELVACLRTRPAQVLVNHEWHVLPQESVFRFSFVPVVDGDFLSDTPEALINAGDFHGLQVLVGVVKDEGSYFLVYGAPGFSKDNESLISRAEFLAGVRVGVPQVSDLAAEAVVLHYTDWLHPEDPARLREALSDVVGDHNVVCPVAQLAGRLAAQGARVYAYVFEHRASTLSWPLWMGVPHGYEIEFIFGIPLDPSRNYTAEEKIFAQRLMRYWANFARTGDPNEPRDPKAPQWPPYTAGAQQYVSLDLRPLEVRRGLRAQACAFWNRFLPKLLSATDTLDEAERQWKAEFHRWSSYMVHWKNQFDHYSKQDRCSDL

Row | Compound | MIC [1] [ng] | MIC (Staphylococcus aureus [2]) [µg/mL] | MIC (Klebsiella pneumoniae) [µg/mL] | MIC (Candida albicans) [µg/mL] | MIC (Staphylococcus aureus [3]) [µg/mL] | MIC (Streptococcus pyogenes) [µg/mL] | MIC (Escherichia coli) [µg/mL] | MIC (Cryptococcus neoformans) [µg/mL]
1 | CC[C@H](O)C[C@@]12[C@@H]3C[C@H]4[C@H]5[C@H](C)[C@@H]([C@@H]6OC(=O)C(C)=C6OC)O[C@]5(O3)[C@@H]1CCN42 | 100 | – | – | – | – | – | – | –
2 | COc1cc(-c2cc3c(O)cccc3o2)c(C)c(OC)c1C [STEMOFURAN J] | – | 62.5 (≈ 209 µM) | 62.5 (≈ 209 µM) | 31.3 (≈ 105 µM) | 15.6 (≈ 52.3 µM) | 62.5 (≈ 209 µM) | 62.5 (≈ 209 µM) | 7.8 (≈ 26.1 µM)
3 | CC[C@H](O)C[C@@]12[C@@H]3C[C@H]4[C@H]5[C@H](C)/C(=C6/OC(=O)C(C)=C6OC)O[C@]5(O3)[C@@H]1CCN42 | 10 | – | – | – | – | – | – | –
4 | CCCC[C@@]12C3CCN1[C@H]1C[C@H]2O[C@@]32O/C(=C3\OC(=O)C(C)=C3OC)[C@@H](C)[C@H]12 | 10 | – | – | – | – | – | – | –
5 | COc1cc(O)c(C)c(-c2cc3c(O)cc(OC)cc3o2)c1 [STEMOFURAN M] | – | 31.3 (≈ 104 µM) | 62.5 (≈ 208 µM) | 31.3 (≈ 104 µM) | 31.3 (≈ 104 µM) | 62.5 (≈ 208 µM) | 125 (≈ 416 µM) | 31.3 (≈ 104 µM)
6 | CC/C=C/[C@@]12[C@@H]3C[C@H]4[C@H]5[C@H](C)/C(=C6/OC(=O)C(C)=C6OC)O[C@]5(O3)[C@@H]1CCN42 | 5 | – | – | – | – | – | – | –
7 | GENTAMICIN | – | 22.5 | 11.3 | – | 45 | 5.6 | 11.3 | –
8 | CC[C@H](O)C[C@@]12[C@@H]3C[C@H]4[C@H]5[C@H](C)[C@@H]([C@H]6OC(=O)C(C)=C6OC)O[C@]5(O3)[C@@H]1CCN42 | 50 | – | – | – | – | – | – | –
9 | CC[C@H](O)C[C@@]12[C@@H]3C[C@H]4[C@H]5[C@H](C)/C(=C6\OC(=O)C(C)=C6OC)O[C@]5(O3)[C@@H]1CCN42 | 10 | – | – | – | – | – | – | –
10 | COc1cc(OC)c(C)c(-c2cc3c(O)cc(OC)cc3o2)c1 [STEMOFURAN P] | – | 31.3 (≈ 99.6 µM) | 125 (≈ 398 µM) | 15.6 (≈ 49.6 µM) | 62.5 (≈ 199 µM) | – | 62.5 (≈ 199 µM) | 7.8 (≈ 24.8 µM)
11 | COc1cc(-c2cc3c(O)cccc3o2)c(C)c(O)c1C [STEMOFURAN E] | – | 62.5 (≈ 220 µM) | 62.5 (≈ 220 µM) | 31.3 (≈ 110 µM) | 15.6 (≈ 54.9 µM) | – | 62.5 (≈ 220 µM) | 7.8 (≈ 27.4 µM)
12 | C[C@@H]1[C@H](O)[C@@H](C)/C=C/C=C/C=C/C=C/C=C/C=C/C=C/[C@H](O[C@@H]2O[C@H](C)[C@@H](O)[C@H](N)[C@@H]2O)C[C@@H]2O[C@](O)(C[C@@H](O)C[C@@H](O)[C@H](O)CC[C@@H](O)C[C@@H](O)CC(=O)O[C@H]1C)C[C@H](O)[C@H]2C(=O)O [AMPHOTERICIN B] | – | – | – | 15.6 (≈ 16.9 µM) | – | – | – | 3.9 (≈ 4.22 µM)
